Measurements: ChEMBL document CHEMBL1158682, “Detecting potential teratogenic alkaloids from blue cohosh rhizomes using an in vitro rat embryo culture” (J Nat Prod, 1999)
pIC50: −log10 of the molar value.

Legend:
[1] = Teratogenic activity in rat embryo assessed as incidence of major malformation at 1.25 ug/mL after 45 hrs relative to control; assay type: toxicity
Procedure, shortened: (§1)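 Time-pregnant rats were euthanized with CO2 on gestation day 9. Embryos were dissected on day 9.5 at stages 11a-11c and cultured in 2.0 mL rat serum plus 0.5 mL Waymouth's MB 752/1 with penicillin-streptomycin. Test material in EtOH-DMSO (1:1) was added at culture start, with a solvent control. Growth, development score and major malformations were assessed after 45 h; controls were pooled across experiments.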

Rattus norvegicus [2] = species on record: Rattus norvegicus; assay: Effect on growth and morphogenesis of organogenesis-staged rat embryo at 1.25 ug/mL after 45 hrs relative to control; assay type: functional
Procedure, shortened: (§2)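 Rat whole embryo culture: gestation day 9.5 embryos (stages 11a-11c) dissected from time-pregnant dams. Medium was 2.0 mL rat serum plus 0.5 mL Waymouth's MB 752/1 with penicillin-streptomycin. Test material was dissolved in EtOH-DMSO (1:1) and added at the start of culture; the solvent served as control. After 45 h, a developmental score was assigned and major malformations recorded. Controls were pooled across experiments.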

Rattus norvegicus [3] = species on record: Rattus norvegicus; assay: Effect on growth and morphogenesis of organogenesis-staged rat embryo at 5 ug/mL after 45 hrs relative to control; assay type: functional; procedure, shortened: as §1
Rattus norvegicus [4] = species on record: Rattus norvegicus; assay: Effect on growth and morphogenesis of organogenesis-staged rat embryo at 20 ug/mL after 45 hrs relative to control; assay type: functional; procedure, shortened: as §1
Rattus norvegicus [5] = species on record: Rattus norvegicus; assay: Effect on growth and morphogenesis of organogenesis-staged rat embryo at 80 ug/mL after 45 hrs relative to control; assay type: functional; procedure, shortened: as §1
[6] = Teratogenic activity in rat embryo assessed as incidence of major malformation at 5 ug/mL after 45 hrs relative to control; assay type: toxicity; procedure, shortened: as §1
[7] = Teratogenic activity in rat embryo assessed as incidence of major malformation at 20 ug/mL after 45 hrs relative to control; assay type: toxicity; procedure, shortened: as §1
[8] = Teratogenic activity in rat embryo assessed as incidence of major malformation at 80 ug/mL after 45 hrs relative to control; assay type: toxicity; procedure, shortened: as §1
Rattus norvegicus [9] = species on record: Rattus norvegicus; assay: Effect on growth and morphogenesis of organogenesis-staged rat embryo at 0.1 ug/mL after 45 hrs relative to control; assay type: functional; procedure, shortened: as §2
[10] = Embryotoxicity in rat embryo at 5 ug/mL; assay type: toxicity; procedure, shortened: as §1
[11] = Embryotoxicity in rat embryo at 20 ug/mL; assay type: toxicity; procedure, shortened: as §1
[12] = Embryotoxicity in rat embryo at 80 ug/mL; assay type: toxicity; procedure, shortened: as §1
[13] = Embryotoxicity in rat embryo at 250 ug/mL; assay type: toxicity; procedure, shortened: as §1
Rattus norvegicus [14] = species on record: Rattus norvegicus; assay: Effect on growth and morphogenesis of organogenesis-staged rat embryo at 250 ug/mL after 45 hrs relative to control; assay type: functional; procedure, shortened: as §1
[15] = Teratogenic activity in rat embryo assessed as incidence of major malformation at 250 ug/mL after 45 hrs relative to control; assay type: toxicity; procedure, shortened: as §1
[16] = Binding affinity to nicotinic receptor
[17] = Binding affinity to muscarinic acetylcholine receptor
[18] = Teratogenic activity in rat embryo assessed as incidence of major malformation at 50 ug/mL after 45 hrs relative to control; assay type: toxicity; procedure, shortened: as §1

Row | Compound | Activity [1] | Activity (Rattus norvegicus [2]) | Activity (Rattus norvegicus [3]) | Activity (Rattus norvegicus [4]) | Activity (Rattus norvegicus [5]) | Activity [6] | Activity [7] | Activity [8] | Activity (Rattus norvegicus [9]) | Activity [10] | Activity [11] | Activity [12] | Activity [13] | Activity (Rattus norvegicus [14]) | Activity [15] | pIC50 [16] | pIC50 [17] | Activity [18]
1 | COc1ccc2c(c1O)-c1c(O)c(OC)cc3c1[C@H](C2)[N+](C)(C)CC3 [MAGNOFLORINE] | Not Active | 28.2% | 29% | 27.8% | 28.2% | Not Active | Not Active | Not Active | – | – | – | – | – | – | – | – | – | –
2 | O=C1CCC[C@@H]2[C@@H]3C[C@H](CN12)[C@H]1CCCCN1C3 | – | – | 29.5% | 29.2% | 30.5% | – | – | – | – | – | – | – | – | – | – | – | – | –
3 | COc1ccc2c(=O)oc3c(OC)cc(CCN(C)C)c4c(=O)oc1c2c34 [TASPINE] | Not Active | 27.7% | – | – | – | Not Active | – | – | 27.6% | Toxic | Toxic | Toxic | Toxic | – | – | – | – | –
4 | CN1CCCCC1CC(=O)c1ccc(O)cc1 (stereo not given) [THALICHROIDINE] | – | – | 30.8% | 29.5% | 29.2% | Not Active | Not Active | – | – | – | – | – | – | – | – | – | – | –
5 | O=c1cccc2n1C[C@H]1C[C@@H]2CN2CCCC[C@H]12 [ANAGYRINE] | – | – | 28.2% | 26.5% | 28.2% | Not Active | Not Active | Not Active | – | – | – | – | – | 15.5% | Active | 2.68 | 3.88 | –
6 | CN1C[C@@H]2C[C@H](C1)c1cccc(=O)n1C2 | – | – | 29% | – | – | – | 29.8% | 24% | – | – | – | – | – | – | 22.9% | 7.30 | – | 26.2%
